Results as given in ChEMBL document CHEMBL4725388, “Characterization of Aminobenzylphenols as Protein Disulfide Isomerase Inhibitors in Glioblastoma Cell Lines” (J Med Chem, 2020).

Assays:
[1] = biological target: Protein disulfide-isomerase (Homo sapiens, UniProt P07237); assay: Inhibition of recombinant human wild-type N-terminal His-tagged PDIA1 expressed in Escherichia coli strain BL21(DE3) using bovine insulin as substrate preincubated for 1 hr followed by substrate addition
In short: (§1)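 IC50 from dose-response curves; PDI reductase assay for enzyme, MTT in U-87 MG cells for cytotoxicity; mean ± SD of at least three independent experiments.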

U-87 MG = assay: Cytotoxicity against human U-87 MG cells assessed as growth inhibition measured after 72 hrs by MTT assay; type: functional, cell-based, U-87MG ATCC; in short: as §1

Protein disulfide-isomerase, sequence (P07237 whole entry): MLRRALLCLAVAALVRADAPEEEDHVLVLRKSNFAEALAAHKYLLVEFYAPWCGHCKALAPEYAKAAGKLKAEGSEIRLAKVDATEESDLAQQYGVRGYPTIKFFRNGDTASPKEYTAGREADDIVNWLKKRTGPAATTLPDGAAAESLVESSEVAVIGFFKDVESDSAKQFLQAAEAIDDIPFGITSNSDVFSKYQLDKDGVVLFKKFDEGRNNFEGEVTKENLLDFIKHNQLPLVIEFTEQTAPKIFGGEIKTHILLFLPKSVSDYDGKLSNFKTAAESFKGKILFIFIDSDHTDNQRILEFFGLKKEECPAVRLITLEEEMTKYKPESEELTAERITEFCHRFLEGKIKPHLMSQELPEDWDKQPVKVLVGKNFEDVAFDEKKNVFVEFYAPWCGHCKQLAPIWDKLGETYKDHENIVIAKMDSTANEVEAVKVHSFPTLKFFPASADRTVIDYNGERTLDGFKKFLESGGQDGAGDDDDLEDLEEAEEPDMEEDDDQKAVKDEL

SMILES | IC50 [1] [nM] | IC50 (U-87 MG) [nM]
COc1cc(C(Nc2ccccn2)c2cc3c(cc2O)OCO3)cc(OC)c1O (centres undefined) | 170 | > 10000
Cc1ccnc(NC(c2ccc3cccnc3c2O)c2c(F)cccc2Cl)c1 (centres undefined) | > 40000 | 20600
COc1ccc(C(Nc2ncccn2)c2cc3c(cc2O)OCO3)cc1 (centres undefined) | 1300 | > 10000
O=[N+]([O-])c1ccc(NC(c2ccccc2)c2ccc3cccnc3c2O)cc1 (centres undefined) | 150 | > 10000
Oc1cccc(C(Nc2ccccn2)c2ccc3cccnc3c2O)c1Cl (centres undefined) | 370 | > 10000
COc1cc(C(Nc2ccc(C)cn2)c2ccc3cccnc3c2O)cc(OC)c1O (centres undefined) | 180 | 7400
Cc1ccc(C(Nc2ccccn2)c2ccc3cccnc3c2O)cc1 (centres undefined) | 460 | > 10000
Cc1ccnc(NC(c2ccc(F)cc2)c2ccc3cccnc3c2O)c1 (centres undefined) | 140 | > 10000
Oc1ccc2[nH]ncc2c1C(c1ccc(-n2cccc2)cc1)N1CCCCC1 (centres undefined) | 290 | 
Oc1ccc2ncccc2c1C(c1ccc(F)cc1)N1CCCCC1 (centres undefined) | > 30000 | 
Oc1cc2c(cc1C(c1ccc(F)cc1)N1CCCCC1)CCCC2 (centres undefined) | > 100000 | 
Oc1ccc2ccncc2c1C(c1ccc(F)cc1)N1CCCCC1 (centres undefined) | 10200 | 
Oc1cc(F)ccc1C(c1ccc2ccoc2c1O)N1CCCCC1 (centres undefined) | 1070 | 
Oc1cc2c(cc1C(c1ccc3c(c1)OCO3)N1CCCCC1)OCO2 (centres undefined) | 350 | > 10000
COc1cc(C(Nc2ncccn2)c2cc3c(cc2O)OCO3)cc(OC)c1O (centres undefined) | 2200 | > 10000
CN(C)c1ccc(C(c2cc3c(cc2O)OCO3)N2CCCCC2)cc1 (centres undefined) | 1270 | 24700
COc1cccc(C(Nc2ncccn2)c2cc3c(cc2O)OCO3)c1O (centres undefined) | 9020 | > 10000
Oc1ccc(C(c2cc3c(cc2O)OCO3)N2CCNCC2)cc1 (centres undefined) | 680 | > 30000
COc1cc(C(c2cc3c(cc2O)OCO3)N2CCCCC2)cc(OC)c1OC (centres undefined) | 700 | > 10000
Oc1c(C(Nc2ccccn2)c2c(Cl)cccc2Cl)ccc2cccnc12 (centres undefined) | 1890 | 6900
O=C(O)c1ccc(NC(c2ccccc2)c2ccc3cccnc3c2O)cc1 (centres undefined) | 300 | > 10000
Cc1ccnc(NC(c2ccc(OCc3ccccc3)cc2)c2ccc3cccnc3c2O)c1 (centres undefined) | 620 | 9300
CNC(=O)NC(c1cc(OC)c(OC)c(OC)c1)c1cc2c(cc1O)OCO2 (centres undefined) | > 40000 | > 10000
COc1ccc(C(c2cc3c(cc2O)OCO3)N2CCCCC2)cc1OC (centres undefined) | 960 | 24800
COc1cc(C(c2cc3c(cc2O)OCO3)N2CCCC2)cc(OC)c1OC (centres undefined) | 180 | 24200

SMILES | IC50 [1] [nM] | IC50 (U-87 MG) [nM]
Cc1ccnc(NC(c2cccc(F)c2)c2ccc3cccnc3c2O)c1 (centres undefined) | 350 | 9200
Cc1ccnc(NC(c2ccccc2C)c2ccc3cccnc3c2O)c1 (centres undefined) | > 40000 | > 10000
COc1cc(C(c2cc3c(cc2O)OCO3)N2CCOCC2)cc(OC)c1OC (centres undefined) | 640 | > 10000
COc1ccccc1NC(c1ccccc1)c1ccc2cccnc2c1O (centres undefined) | 390 | > 10000
Oc1cc2c(cc1C(c1ccc(F)cc1)N1CCCCC1)NCC2 (centres undefined) | 7010 | 
COc1ccc(C(c2cc3c(cc2O)OCO3)N2CCCC2)cc1 (centres undefined) | 1520 | 22600
COc1cccc(C(c2cc3c(cc2O)OC(F)(F)O3)N2CCOCC2)c1OC (centres undefined) | 510 | 
COc1ccccc1C(c1cc2c(cc1O)OCO2)N1CCOCC1 (centres undefined) | 330 | 27700
Oc1ccc2[nH]ncc2c1C(c1ccc(F)cc1)N1CCCCC1 (centres undefined) | 350 | 
COc1ccc(C(c2cc3c(cc2O)OCO3)N2CCCC2)c(OC)c1 (centres undefined) | 360 | > 30000
NC(=O)NC(c1ccc(O)cc1)c1cc2c(cc1O)OCO2 (centres undefined) | > 40000 | > 10000
CCc1ccc(C(Nc2cc(C)ccn2)c2ccc3cccnc3c2O)cc1 (centres undefined) | 5390 | 8900
CNC(=O)NC(c1ccc(F)cc1)c1cc2c(cc1O)OCO2 (centres undefined) | > 30000 | > 10000
CN(C)c1ccc(C(c2cc3c(cc2O)OCO3)N2CCCC2)cc1 (centres undefined) | < 200 | > 30000
Oc1c(C(Nc2ccccc2)c2ccccc2)ccc2cccnc12 (centres undefined) | 110 | > 10000
Oc1ccc2[nH]ncc2c1C(c1ccc(C(F)(F)F)cc1)N1CCCCC1 (centres undefined) | 710 | 
COc1cccc(C(Nc2ccccn2)c2ccc3cccnc3c2O)c1 (centres undefined) | 2860 | 11900
Oc1c(C(Nc2ccccn2)c2ccccc2Cl)ccc2cccnc12 (centres undefined) | 500 | 9400
Oc1c(C(c2ccc(F)cc2)N2CCCCC2)ccc2cncnc12 (centres undefined) | 4860 | 
Oc1c(C(Nc2ccccn2)c2ccccc2F)ccc2cccnc12 (centres undefined) | 470 | > 10000
Oc1c(C(c2ccc(F)cc2)N2CCCCC2)ccc2c1OCCO2 (centres undefined) | 290 | 
O=C(O)c1ccccc1NC(c1ccccc1)c1ccc2cccnc2c1O (centres undefined) | 1480 | > 10000
COc1cccc(C(c2cc3c(cc2O)OCO3)N2CCCC2)c1O (centres undefined) | 1650 | > 10000
Oc1cc2c(cc1C(Nc1ncccn1)c1ccc3c(c1)OCO3)OCO2 (centres undefined) | 1180 | > 10000
Oc1ccc2[nH]ccc2c1C(c1ccc(F)cc1)N1CCCCC1 (centres undefined) | 1810 | 

SMILES | IC50 [1] [nM] | IC50 (U-87 MG) [nM]
Oc1cc2c(cc1C(c1ccc3c(c1)OCO3)N1CCCC1)OCO2 (centres undefined) | 23 | > 30000
Oc1ccc2scnc2c1C(c1ccc(F)cc1)N1CCCCC1 (centres undefined) | > 100000 | 
Oc1ccc2[nH]ncc2c1C(c1ccc(-c2nccs2)cc1)N1CCCCC1 (centres undefined) | 340 | 
Cc1ccnc(NC(c2ccccc2)c2ccc3cccnc3c2O)c1 (centres undefined) | < 200 | > 10000
Oc1ccc2[nH]ncc2c1C(c1ccc(-c2cncnc2)cc1)N1CCCCC1 (centres undefined) | 830 | 
Oc1cc2c(cc1C(c1ccc(F)cc1)N1CCCC1)OCO2 (centres undefined) | < 200 | > 30000
Oc1c(C(c2ccc(F)cc2)N2CCCCC2)ccc2c1CCC2 (centres undefined) | > 10000 | 
COc1cc(OC)c(C(c2cc3c(cc2O)OCO3)N2CCOCC2)c(OC)c1 (centres undefined) | 980 | 13600
Oc1c(C(c2ccc3c(c2)OC(F)(F)O3)N2CCCCC2)ccc2ccoc12 (centres undefined) | < 200 | 
Oc1cc2c(cc1C(c1ccc(F)cc1)n1ccnc1)OCO2 (centres undefined) | 670 | > 10000
CCOC(=O)c1ccccc1NC(c1ccccc1)c1ccc2cccnc2c1O (centres undefined) | < 200 | > 10000
Oc1ccc2nccnc2c1C(c1ccc(F)cc1)N1CCCCC1 (centres undefined) | > 100000 | 
Cc1ccnc(NC(c2ccc([N+](=O)[O-])cc2)c2ccc3cccnc3c2O)c1 (centres undefined) | 530 | 3400
Cc1ccnc(NC(c2ccccc2F)c2ccc3cccnc3c2O)c1 (centres undefined) | 880 | 13100
Oc1c(C(c2ccc(C(F)(F)F)cc2)N2CCCCC2)ccc2ccoc12 (centres undefined) | 300 | 
COc1ccc(C(c2cc3c(cc2O)OCO3)N2CCCCC2)c(OC)c1 (centres undefined) | 2590 | > 30000
Cc1cc(C)c(C(Nc2ccccn2)c2ccc3cccnc3c2O)c(C)c1 (centres undefined) | 190 | 10000
COc1cccc(C(c2cc3c(cc2O)OCO3)N2CCOCC2)c1O (centres undefined) | 900 | > 10000
Oc1cc2c(cc1C(c1ccc3c(c1)OCO3)N1CCOCC1)OCO2 (centres undefined) | < 200 | > 30000
CCc1ccc(C(Nc2ccccn2)c2ccc3cccnc3c2O)cc1 (centres undefined) | 170 | 9300
Oc1cc2c(cc1C(c1ccc(F)cc1)N1CCCCC1)OCO2 (centres undefined) | 270 | > 30000
Cc1ccnc(NC(c2ccc3cccnc3c2O)c2c(Cl)cccc2Cl)c1 (centres undefined) | > 40000 | 7200
Oc1cc2c(cc1C(Nc1ccccn1)c1ccc3c(c1)OCO3)OCO2 (centres undefined) | 72 | > 10000
Oc1c(C(c2ccc3c(c2)CCC3)N2CCCCC2)ccc2ccoc12 (centres undefined) | 410 | 
Cc1ccc(C)c(C(Nc2ccccn2)c2ccc3cccnc3c2O)c1 (centres undefined) | 730 | 13800

SMILES | IC50 [1] [nM] | IC50 (U-87 MG) [nM]
COc1cc(C(c2cc3c(cc2O)OCO3)N2CCOCC2)ccc1O (centres undefined) | 230 | 27100
Oc1cc2c(cc1C(c1ccc(F)cc1)N1CCOCC1)OCO2 (centres undefined) | 230 | > 30000
Cc1ccnc(NC(c2cc(C)ccc2C)c2ccc3cccnc3c2O)c1 (centres undefined) | > 40000 | > 10000
COc1ccc(C(Nc2cc(C)ccn2)c2ccc3cccnc3c2O)cc1O (centres undefined) | 150 | > 10000
Oc1ccccc1C(c1cc2c(cc1O)OCO2)N1CCOCC1 (centres undefined) | 340 | > 30000
Oc1ccc2cnccc2c1C(c1ccc(F)cc1)N1CCCCC1 (centres undefined) | > 100000 | 
Oc1c(C(c2ccc(F)cc2)N2CCCCC2)ccc2scnc12 (centres undefined) | 570 | 
O=[N+]([O-])c1ccc(C(c2c(O)ccc3[nH]ncc23)N2CCCCC2)cc1 (centres undefined) | 520 | 
CNC(=O)NC(c1ccc2c(c1)OCO2)c1cc2c(cc1O)OCO2 (centres undefined) | > 40000 | > 10000
Oc1c(C(c2ccc(F)cc2)N2CCCCC2)ccc2ccoc12 (centres undefined) | 560 | 
CN(C)c1cccc(C(c2ccc(F)cc2)N2CCCCC2)c1O (centres undefined) | > 30000 | 
CC(=O)c1cc2ccc(C(c3ccc(F)cc3)N3CCCCC3)c(O)c2o1 (centres undefined) | 1230 | 
Oc1c(C(c2ccc(F)cc2)N2CCCCC2)ccc2c1OCO2 (centres undefined) | 2830 | 
Cc1ccnc(NC(c2ccccc2Cl)c2ccc3cccnc3c2O)c1 (centres undefined) | > 40000 | 9900
Oc1c(C(c2ccc(F)cc2)N2CCCCC2)ccc2cnccc12 (centres undefined) | 610 | 
Oc1c(C(c2ccc(F)cc2)N2CCCCC2)ccc2nccnc12 (centres undefined) | 660 | 
COc1ccc(C(c2cc3c(cc2O)OCO3)N2CCOCC2)cc1 (centres undefined) | 130 | > 10000
Oc1cc2c(cc1C(c1ccc(Cl)cc1)N1CCOCC1)OCO2 (centres undefined) | 92 | > 30000
Oc1cc2c(cc1C(c1ccc(F)cc1)N1CCCCC1)OCCO2 (centres undefined) | 670 | 
COc1ccc(C(c2cc3c(cc2O)OCO3)n2ccnc2)cc1 (centres undefined) | 620 | > 10000
Cc1ccnc(NC(c2ccc(C(F)(F)F)cc2)c2ccc3cccnc3c2O)c1 (centres undefined) | 26500 | 2100
COc1ccc(C(c2cc3c(cc2O)OCO3)N2CCCCC2)cc1 (centres undefined) | 880 | 28300
